Holding throughout (type): cell-based
In test [1] the target is human P2Y12 receptor wild-type (Homo sapiens, UniProt Q9H244). The gist of the method: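 CHO-K1 stably expressing N-terminally HA-tagged human P2Y12 (Ham's F-12, 10% FBS, 500 µg/ml hygromycin B); [3H]adenine-labelled overnight, 0.4 mM IBMX 10 min, then 20 µM forskolin with ADP (0.01–10 µM) and/or antagonist (0.001–1 µM, against 10 µM ADP) 5 min, 37°C. TCA stop; [3H]cAMP/([3H]ATP+[3H]cAMP) conversion, normalized to forskolin alone; IC50 calculated; mean ± S.E.M., n=3.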
Sequence of human P2Y12 receptor wild-type (Q9H244 whole entry): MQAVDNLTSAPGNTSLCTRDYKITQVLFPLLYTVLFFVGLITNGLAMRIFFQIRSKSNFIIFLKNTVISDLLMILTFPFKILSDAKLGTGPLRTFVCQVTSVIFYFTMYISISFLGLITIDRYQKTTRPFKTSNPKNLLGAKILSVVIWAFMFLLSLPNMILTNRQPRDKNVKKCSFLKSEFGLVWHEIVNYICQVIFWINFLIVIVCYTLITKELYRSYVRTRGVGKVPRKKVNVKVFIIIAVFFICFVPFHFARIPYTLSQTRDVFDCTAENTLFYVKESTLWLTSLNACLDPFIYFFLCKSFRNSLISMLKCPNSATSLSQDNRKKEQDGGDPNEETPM

Test [2] concerns the target human P2Y12 receptor F104S mutant (Homo sapiens, UniProt Q9H244, F104S). The test is described as follows: cAMP assay, CHO-K1 cells expressing F104S mutant P2Y12. On the technique in general: Changes in cAMP serve as a functional read-out for many G protein-coupled receptors.
Test [3] has as its target human P2Y12 receptor Y109S mutant (Homo sapiens, UniProt Q9H244, Y109S). The test is described as follows: cAMP assay, CHO-K1 cells expressing Y109S mutant P2Y12.
Test [4] concerns the target human P2Y12 receptor F198P mutant (Homo sapiens, UniProt Q9H244, F198P). The test is described as follows: cAMP assay, CHO-K1 cells expressing F198P mutant P2Y12.
For test [5], the target named is human P2Y12 receptor H253S mutant (Homo sapiens, UniProt Q9H244, H253S). The test is described as follows: cAMP assay, CHO-K1 cells expressing H253S mutant P2Y12.
Sequence of human P2Y12 receptor H253S mutant (Q9H244 whole entry H253S): as the sequence (Q9H244 whole entry) above, with H253S counted along it
Test [6] addresses human P2Y12 receptor R256T mutant (Homo sapiens, UniProt Q9H244, R256T). The test is described as follows: cAMP assay, CHO-K1 cells expressing R256T mutant P2Y12.
Test [7] concerns the target human P2Y12 receptor R256Q mutant (Homo sapiens, UniProt Q9H244, R256Q). Put plainly: cAMP assay, CHO-K1 cells expressing R256Q mutant P2Y12.
The target of test [8] is human P2Y12 receptor R265W mutant (Homo sapiens, UniProt Q9H244, R265W). The test is described as follows: cAMP assay, CHO-K1 cells expressing R265W mutant P2Y12.
Sequence of human P2Y12 receptor R265W mutant (Q9H244 whole entry R265W): as the sequence (Q9H244 whole entry) above, with R265W counted along it
Test [9] concerns the target human P2Y12 receptor R256Q/R265W double mutant (Homo sapiens, UniProt Q9H244, R256Q/R265W). The test is described as follows: cAMP assay, CHO-K1 cells expressing R256Q/R265W double mutant P2Y12.
Test [10] deals with human P2Y12 receptor S288P mutant (Homo sapiens, UniProt Q9H244, S288P). The test is described as follows: cAMP assay, CHO-K1 cells expressing S288P mutant P2Y12.
Sequence of human P2Y12 receptor S288P mutant (Q9H244 whole entry S288P): as the sequence (Q9H244 whole entry) above, with S288P counted along it
Setting [11] is: CHO-K1, read-out: inhibition of cAMP at 10 μM ADP.

This is an account of results in article PMC2948851 (European journal of pharmacology, 2010).

In general, IC50 refers to the concentration that inhibits the measured activity by half. A higher IC50 goes with weaker potency in that assay. The term inhibition denotes the change of the read-out against control, counted positive when it falls.

Marks after values point to notes of the source that are not given here.

Sequence of human P2Y12 receptor F104S mutant (Q9H244 whole entry F104S): as the sequence (Q9H244 whole entry) above, with F104S counted along it
Sequence of human P2Y12 receptor R256T mutant (Q9H244 whole entry R256T): as the sequence (Q9H244 whole entry) above, with R256T counted along it
Sequence of human P2Y12 receptor R256Q mutant (Q9H244 whole entry R256Q): as the sequence (Q9H244 whole entry) above, with R256Q counted along it
Sequence of human P2Y12 receptor Y109S mutant (Q9H244 whole entry Y109S): as the sequence (Q9H244 whole entry) above, with Y109S counted along it
Sequence of human P2Y12 receptor R256Q/R265W double mutant (Q9H244 whole entry R256Q/R265W): as the sequence (Q9H244 whole entry) above, with R256Q, R265W counted along it
Sequence of human P2Y12 receptor F198P mutant (Q9H244 whole entry F198P): as the sequence (Q9H244 whole entry) above, with F198P counted along it

Regarding `Nc1ncnc2c1ncn2[C@@H]1O[C@H](COP(=O)(O)OP(=O)(O)O)[C@@H](O)[C@H]1O` [ADP, Adenosine diphosphate], the IC50 in [1] was determined as 250 ± 40 nM; in test [2], 60 ± 10 nM; in test [3], 170 ± 90 nM; in [4] it was 150 ± 50 nM; in test [5] it was 350 ± 210 nM; in [6], 290 ± 50 nM. Besides, the IC50 was found to be 570 ± 30 nM in test [7], 450 ± 210 nM in test [8], 6460 ± 190 nM in [9] and 40 ± 10 nM in test [10]. Further, the inhibition at 10 µM in [1] (CHO-K1, read-out: cAMP inhibition at 10 μM ADP, wild-type, 10 μM ADP) is approximately 85%; in test [3] (CHO-K1, read-out: cAMP inhibition at 10 μM ADP) it was approximately 20%; in [4] (CHO-K1, read-out: maximal inhibition of cAMP level at 10 μM ADP), approximately 40%; in test [5] (setting [11]), approximately 60%; in test [8] (setting [11]), approximately 60%. The “Max. inhibition by ADP (% of control)” value in test [1] (Wild-type construct, CHO-K1, 20 μM forskolin, cAMP) is recorded as 85.37 ± 2.14 (3) % of control; in [2] (F104S construct, CHO-K1, 20 μM forskolin, cAMP), 77.7 ± 1.12 (3) % of control; in test [3] (Y109S construct, CHO-K1, 20 μM forskolin, cAMP), 31.96 ± 0.15 ^b (3) % of control; in test [4] (F198P construct, CHO-K1, 20 μM forskolin, cAMP), 40.37 ± 10.64 ^b(3) % of control; in [5] (H253S construct, CHO-K1, 20 μM forskolin, cAMP), 62.21 ± 1.93 (3) % of control; in test [6] (R256T construct, CHO-K1, 20 μM forskolin, cAMP), 79.53 ± 4.83 (3) % of control. The “Max. inhibition by ADP (% of control)” value in test [7] (R256Q construct, CHO-K1, 20 μM forskolin, cAMP) is 75.32 ± 6.91 (3) % of control; in test [8] (R265W construct, CHO-K1, 20 μM forskolin, cAMP), 58.01 ± 3.08 ^a (3) % of control; in [9] (R256QR265W construct, CHO-K1, 20 μM forskolin, cAMP) it was 56.68 ± 6.32 ^a (3) % of control; in test [10] (S288P construct, CHO-K1, 20 μM forskolin, cAMP), 68.89 ± 6.24 (3) % of control. For the same compound, the “increase of potency of activation by ADP vs wild-type” value in [2] (F104S vs wild-type) is on record as 5 fold. In addition, the “left shift of ADP concentration curve vs wild-type” value in test [10] (S288P vs wild-type) is listed as “about 4 fold”.
As to `CSCCNc1nc(SCCC(F)(F)F)nc2c1ncn2[C@@H]1O[C@H](COP(=O)(O)OP(=O)(O)C(Cl)(Cl)P(=O)(O)O)[C@@H](O)[C@H]1O` [AR-C69931MX], in test [1] (wild-type, 10 nM AR-C69931MX, 10 μM ADP), the “antagonism effect of AR-C69931MX at 10 nM” value is listed as “did not occur”. For the same compound, the “AR-C69931MX concentration required to completely inhibit 10 μM ADP-induced inhibition of cAMP” value in test [1] (wild-type, 10 μM ADP) was 1 µM. In addition, the “AR-C69931MX concentration enough to block ADP (10 μM)-induced activation” value in [6] (R256T, 10 μM ADP) was determined as 100 nM. Also, the “shift of AR-C69931MX concentration curve vs wild-type” value in test [6] (R256T, in the presence of 10 μM ADP) is given as “significant left shift”; in test [7] (R256Q, in the presence of 10 μM ADP), “leftward shift”; in [8] (R265W, in the presence of 10 μM ADP, compared to R256Q and R256T) it was “even more leftward shift”; in test [9] (R256QR265W, in the presence of 10 μM ADP) it was “leftward shift”. Besides, the “AR-C69931MX concentration enough to block ADP-induced activation” value in [8] (R265W, 10 μM ADP) came out at 30 nM.
